Experimental data reported in ChEMBL document CHEMBL3421607, “Design, synthesis and antibacterial activity of cinnamaldehyde derivatives as inhibitors of the bacterial cell division protein FtsZ” (Eur J Med Chem, 2015).
pIC50: −log10 of the molar value. Values after ≈ are worked out from the molar mass of the structure shown.

Tests used:
[1] = system: Bacillus subtilis; assay: microbe, parasite or virus in culture; assay type: functional; conditions: ATCC 9372, 24 h
[2] = system: Escherichia coli; assay: microbe, parasite or virus in culture; assay type: functional; conditions: ATCC 25922, 24 h
[3] = system: Pseudomonas aeruginosa; assay: microbe, parasite or virus in culture; assay type: functional; conditions: ATCC 27853, 24 h
[4] = system: Staphylococcus aureus; assay: microbe, parasite or virus in culture; assay type: functional; conditions: ATCC 25923, 24 h
[5] = system: Staphylococcus aureus; assay: microbe, parasite or virus in culture; assay type: functional; conditions: ATCC 29213, 24 h
[6] = system: Staphylococcus aureus; assay: Antibacterial activity against penicillin-resistant Staphylococcus aureus clinical isolates after 24 hrs by broth microdilution method; assay type: functional
[7] = system: Staphylococcus epidermidis; assay: Antibacterial activity against penicillin-resistant Staphylococcus epidermidis clinical isolates after 24 hrs by broth microdilution method; assay type: functional
[8] = system: Streptococcus pyogenes; assay: Antibacterial activity against penicillin-susceptible Streptococcus pyogenes clinical isolates after 24 hrs by broth microdilution method; assay type: functional
[9] = system: Streptococcus pyogenes; assay: Antibacterial activity against penicillin-resistant Streptococcus pyogenes clinical isolates after 24 hrs by broth microdilution method; assay type: functional
[10] = system: Bacillus subtilis; assay: microbe, parasite or virus in culture; assay type: functional; conditions: ATCC 9372, 5 h
[11] = system: Escherichia coli; assay: microbe, parasite or virus in culture; assay type: functional; conditions: ATCC 25922, 5 h
[12] = system: Pseudomonas aeruginosa; assay: microbe, parasite or virus in culture; assay type: functional; conditions: ATCC 27853, 5 h
[13] = system: Staphylococcus aureus; assay: microbe, parasite or virus in culture; assay type: functional; conditions: ATCC 25923, 5 h
[14] = system: Staphylococcus aureus; assay: Ratio of cinnamic acid MIC to compound MIC for penicillin-susceptible Staphylococcus aureus ATCC 25923; assay type: functional
[15] = system: Staphylococcus aureus; assay: Ratio of curcumin MIC to compound MIC for penicillin-susceptible Staphylococcus aureus ATCC 25923; assay type: functional
[16] = system: Staphylococcus aureus; assay: Ratio of ciprofloxacin MIC to compound MIC for penicillin-susceptible Staphylococcus aureus ATCC 25923; assay type: functional
[17] = system: Staphylococcus epidermidis; assay: Ratio of cinnamic acid MIC to compound MIC for Staphylococcus epidermidis; assay type: functional
[18] = system: Staphylococcus epidermidis; assay: Ratio of curcumin MIC to compound MIC for Staphylococcus epidermidis; assay type: functional
[19] = system: Staphylococcus epidermidis; assay: Ratio of ciprofloxacin MIC to compound MIC for Staphylococcus epidermidis; assay type: functional
[20] = molecular target: T1, Cell division protein FtsZ (Escherichia coli K-12) (UniProt P0A9A6); assay: Inhibition of Escherichia coli ATCC 25922 recombinant N-His6-tagged FtsZ polymerization expressed in Escherichia coli BL21(DE3) by light scattering assay
T1 sequence (whole entry): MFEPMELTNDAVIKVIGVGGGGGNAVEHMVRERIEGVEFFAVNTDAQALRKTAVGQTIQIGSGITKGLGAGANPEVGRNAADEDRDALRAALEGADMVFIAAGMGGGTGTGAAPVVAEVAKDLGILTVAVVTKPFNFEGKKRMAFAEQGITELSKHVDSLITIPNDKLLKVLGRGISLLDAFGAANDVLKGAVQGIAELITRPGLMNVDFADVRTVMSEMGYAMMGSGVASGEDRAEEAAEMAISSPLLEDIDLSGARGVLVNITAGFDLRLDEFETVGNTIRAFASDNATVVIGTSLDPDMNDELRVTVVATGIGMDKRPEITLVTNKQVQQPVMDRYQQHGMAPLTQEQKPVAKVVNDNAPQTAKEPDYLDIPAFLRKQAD
Method in brief: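 E. coli FtsZ (N-His6, expressed in BL21(DE3), Ni-affinity purified) at 12 µM in 50 mM MES, 5 mM MgCl2, 50 mM KCl, pH 6.5 with compound at various concentrations, 2% DMSO, 30°C. Right-angle light scattering at 400 nm (excitation and emission). 120 s baseline, then polymerization started with 2 mM GTP and followed for 2000 s.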

[21] = molecular target: T1, Cell division protein FtsZ (Escherichia coli K-12); assay: (§1) Inhibition of Escherichia coli ATCC 25922 recombinant N-His6-tagged FtsZ polymerization expressed in Escherichia coli BL21(DE3) incubated for 15 mins prior to GTP addition measured after 390 mins by malachite green staining-based GTPase assay; conditions: in the assay text read “30 mins” for “390 mins”
Method in brief: (§2)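 Purified N-His6 E. coli FtsZ (10 µM) in 50 mM MES, 5 mM MgCl2, 50 mM KCl, pH 6.5 with compound at varying concentrations (2% DMSO), preincubated 15 min at room temperature. 50 μM GTP then added for 30 min at 37°C. Released phosphate measured by Malachite Green reagent (20% v/v) at A620, background-subtracted and read against a phosphate standard curve.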

[22] = molecular target: T2, Cell division protein FtsZ (Escherichia coli K-12, UniProt P0A9A6); assay: as §1; conditions: in the assay text read “30 mins” for “390 mins”
T2 sequence (P0A9A6 whole entry): T1 sequence (whole entry)
Method in brief: as §2

[23] = system: Escherichia coli; assay: Antibacterial activity against Escherichia coli; assay type: functional
Method in brief: (§3)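 NCCLS tube-dilution MIC using B. subtilis ATCC9372 and E. coli ATCC25922. Strains were grown on Mueller Hinton agar at 37°C for 24 h. […] Tubes were incubated at 37°C for 24 h, and the MIC was read as the last tube without turbidity.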

[24] = system: Bacillus subtilis; assay: Antibacterial activity against Bacillus subtilis; assay type: functional
Method in brief: as §3

| Compound | MIC [1] [µg/mL] | MIC [2] [µg/mL] | MIC [3] [µg/mL] | MIC [4] [µg/mL] | MIC [5] [µg/mL] | MIC [6] [µg/mL] | MIC [7] [µg/mL] | MIC [8] [µg/mL] | MIC [9] [µg/mL] | MIC [10] [µg/mL] | MIC [11] [µg/mL] | MIC [12] [µg/mL] | MIC [13] [µg/mL] | other results |
| --- | --- | --- | --- | --- | --- | --- | --- | --- | --- | --- | --- | --- | --- | --- |
| Cc1nc2ccccc2n1C(=O)/C=C/c1ccccc1 | 128 (≈ 488 µM) | 128 (≈ 488 µM) | 128 (≈ 488 µM) | 4 (≈ 15.2 µM) | > 128 | 64 (≈ 244 µM) | 32 (≈ 122 µM) | 128 (≈ 488 µM) | 128 (≈ 488 µM) | > 128 | > 128 | > 128 | 0.25 (≈ 0.953 µM) | Ratio [14]: >512; Ratio [15]: >512; Ratio [16]: >512 |
| Cc1nc2ccccc2n1C(=O)/C=C/c1ccc(Cl)cc1Cl | 128 (≈ 386 µM) | 128 (≈ 386 µM) | 128 (≈ 386 µM) | 4 (≈ 12.1 µM) | > 128 | 16 (≈ 48.3 µM) | 4 (≈ 12.1 µM) | > 128 | 64 (≈ 193 µM) | > 128 | > 128 | > 128 | 1 (≈ 3.02 µM) | Ratio [17]: >32; Ratio [18]: >32; Ratio [19]: >32; inhibition [20]: Dose-dependent effect; inhibition [21]: Dose-dependent effect; pIC50 [22]: 4.04 |
| Cc1nc2ccccc2n1C(=O)/C=C/c1ccc(F)cc1 | 128 (≈ 457 µM) | 128 (≈ 457 µM) | 128 (≈ 457 µM) | 16 (≈ 57.1 µM) | > 128 | 64 (≈ 228 µM) | 16 (≈ 57.1 µM) | 128 (≈ 457 µM) | 64 (≈ 228 µM) | > 128 | > 128 | > 128 | 0.5 (≈ 1.78 µM) | inhibition [20]: Dose-dependent effect; inhibition [21]: Dose-dependent effect |
| COc1ccc(/C=C/C(=O)Nc2cccnc2)cc1 | 128 (≈ 503 µM) | 128 (≈ 503 µM) | 128 (≈ 503 µM) | 32 (≈ 126 µM) | > 128 | 64 (≈ 252 µM) | 128 (≈ 503 µM) | > 128 | 128 (≈ 503 µM) | > 128 | 128 (≈ 503 µM) | 128 (≈ 503 µM) | 4 (≈ 15.7 µM) | – |
| CCCNC(=O)/C=C/c1ccc(Cl)cc1Cl [3-(2,4-DICHLOROPHENYL)-N-PROPYLACRYLAMIDE] | > 128 | 128 (≈ 496 µM) | 128 (≈ 496 µM) | > 128 | > 128 | > 128 | > 128 | 128 (≈ 496 µM) | > 128 | 32 (≈ 124 µM) | > 128 | > 128 | 64 (≈ 248 µM) | – |
| CCCCCCNC(=O)/C=C/c1ccc(Cl)cc1Cl | > 128 | > 128 | > 128 | > 128 | > 128 | > 128 | > 128 | 128 (≈ 426 µM) | > 128 | 128 (≈ 426 µM) | > 128 | > 128 | > 128 | – |
| Cc1nc2ccccc2n1C(=O)/C=C/c1ccc(Cl)cc1 | 128 (≈ 431 µM) | 128 (≈ 431 µM) | 128 (≈ 431 µM) | 8 (≈ 27 µM) | > 128 | 64 (≈ 216 µM) | 16 (≈ 53.9 µM) | 32 (≈ 108 µM) | 8 (≈ 27 µM) | > 128 | > 128 | > 128 | 0.5 (≈ 1.68 µM) | inhibition [20]: Dose-dependent effect; inhibition [21]: Dose-dependent effect |
| CCN(CC)C(=O)/C=C/c1ccc(Cl)cc1Cl | > 128 | > 128 | 128 (≈ 470 µM) | > 128 | 128 (≈ 470 µM) | > 128 | 32 (≈ 118 µM) | 128 (≈ 470 µM) | 128 (≈ 470 µM) | > 128 | > 128 | > 128 | 128 (≈ 470 µM) | – |
| Cc1nc2ccccc2n1C(=O)/C=C/c1ccccc1Cl | 128 (≈ 431 µM) | 128 (≈ 431 µM) | 128 (≈ 431 µM) | 32 (≈ 108 µM) | 128 (≈ 431 µM) | 64 (≈ 216 µM) | 4 (≈ 13.5 µM) | > 128 | – | > 128 | 128 (≈ 431 µM) | 128 (≈ 431 µM) | 16 (≈ 53.9 µM) | Ratio [17]: >32; Ratio [18]: >32; Ratio [19]: >32 |
| O=C/C=C/c1ccccc1 | – | – | – | – | – | – | – | – | – | – | – | – | – | MIC [23]: 1000 µg/mL (≈ 7570 µM); MIC [24]: 500 µg/mL (≈ 3780 µM) |
| O=C(/C=C/c1ccc(Cl)cc1Cl)N1CCOCC1 | > 128 | 128 (≈ 447 µM) | 128 (≈ 447 µM) | > 128 | > 128 | > 128 | 64 (≈ 224 µM) | > 128 | 128 (≈ 447 µM) | > 128 | > 128 | > 128 | > 128 | – |
| CC(C)NC(=O)/C=C/c1ccc(Cl)cc1Cl [3-(2,4-DICHLOROPHENYL)-N-ISOPROPYLACRYLAMIDE] | > 128 | 128 (≈ 496 µM) | 128 (≈ 496 µM) | > 128 | > 128 | > 128 | > 128 | 64 (≈ 248 µM) | > 128 | 32 (≈ 124 µM) | > 128 | > 128 | 32 (≈ 124 µM) | – |
| COc1ccc(/C=C/C(=O)n2c(C)nc3ccccc32)cc1OC | > 128 | 128 (≈ 397 µM) | 128 (≈ 397 µM) | > 128 | > 128 | > 128 | > 128 | 64 (≈ 199 µM) | 64 (≈ 199 µM) | > 128 | 128 (≈ 397 µM) | > 128 | 64 (≈ 199 µM) | – |
